Data set [1] is described as follows: Cytotoxicity against human HGF cells after 24 by MTT assay. Format: cell-based. The settings on record: read-out: LD50 (the source's name). Put shortly: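 Primary human gingival fibroblasts from a healthy person's gingival biopsy, explant-cultured in α-MEM with 30% FBS and antibiotics, used at passages 5–7. Cells were seeded at 6×10^3 into 96-well plates for 24 h, PBS-washed, and exposed to compound for 24 h. Viability was read by MTT (0.2 mg/mL, 4 h), DMSO lysis and A540, giving LD50 in µg/mL.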

The subject of data set [2] is HSC-2. The experiment in a line: Cytotoxicity against human HSC2 cells after 24 by MTT assay. The settings on record: read-out: LD50 (the source's name). Format: functional. (Tetrazolium dyes change colour on reduction, which living cells bring about.)

In brackets after ≈: the same amount, converted by molar mass.

For `C[C@@H]1CC[C@@]2(OC1)O[C@H]1C[C@H]3[C@@H]4CC=C5C[C@@H](O[C@@H]6O[C@H](CO)[C@H](O[C@@H]7O[C@H](CO)[C@@H](O)[C@H](O[C@@H]8OC[C@@H](O)[C@H](O)[C@H]8O)[C@H]7O[C@@H]7O[C@H](CO)[C@@H](O)[C@H](O)[C@H]7O)[C@H](O)[C@H]6O)[C@H](O)C[C@]5(C)[C@H]4CC[C@]3(C)[C@H]1[C@@H]2C`, the CC50 came to 37 µg/mL (≈ 35.3 µM) in data set [1] and 12 µg/mL (≈ 11.4 µM) in data set [2].

For `C[C@@H]1CC[C@@]2(OC1)O[C@H]1C[C@H]3[C@@H]4CC=C5C[C@@H](O[C@@H]6O[C@H](CO)[C@H](O[C@@H]7O[C@H](CO)[C@@H](O)[C@H](O[C@@H]8OC[C@@H](O)[C@H](O)[C@H]8O)[C@H]7O[C@@H]7O[C@H](CO)[C@@H](O)[C@H](O[C@@H]8O[C@H](CO)[C@@H](O)[C@H](O)[C@H]8O)[C@H]7O)[C@H](O)[C@H]6O)[C@H](O)C[C@]5(C)[C@H]4CC[C@]3(C)[C@H]1[C@@H]2C`, the values for the CC50 in data set [1] and in data set [2] were 31 µg/mL (≈ 25.6 µM) and 2.7 µg/mL (≈ 2.23 µM), respectively.

For the molecule `C[C@@H]1CC[C@@]2(OC1)O[C@H]1C[C@H]3[C@@H]4CC=C5C[C@@H](O[C@@H]6O[C@H](CO)[C@@H](O[C@@H]7O[C@@H](C)[C@H](O[C@@H]8O[C@@H](C)[C@H](O)[C@@H](O)[C@H]8O)[C@@H](O)[C@H]7O)[C@H](O)[C@H]6O[C@@H]6O[C@@H](C)[C@H](O)[C@@H](O)[C@H]6O)[C@H](O)C[C@]5(C)[C@H]4CC[C@]3(C)[C@H]1[C@@H]2C`, the CC50 worked out at 9.1 µg/mL (≈ 8.82 µM) in data set [1] and 5.5 µg/mL (≈ 5.33 µM) in data set [2].

As for `C[C@@H]1CC[C@@]2(OC1)O[C@H]1C[C@H]3[C@@H]4CC=C5C[C@@H](O[C@@H]6O[C@H](CO)[C@H](O[C@@H]7O[C@H](CO)[C@@H](O)[C@H](O[C@@H]8OC[C@@H](O)[C@H](O)[C@H]8O)[C@H]7O[C@@H]7O[C@H](CO)[C@@H](O)[C@H](O)[C@H]7O)[C@H](O)[C@H]6O)[C@H](O)C[C@]5(C)[C@H]4CC[C@]3(C)[C@@]1(O)[C@@H]2C`, the CC50 in data set [1] turned out to be 58 µg/mL (≈ 54.5 µM); in data set [2] it was 13 µg/mL (≈ 12.2 µM).

On to `C[C@@H]1CC[C@@]2(OC1)O[C@H]1[C@@H](O)[C@H]3[C@@H]4CC=C5C[C@@H](O[C@@H]6O[C@H](CO)[C@H](O[C@@H]7O[C@H](CO)[C@@H](O)[C@H](O[C@@H]8OC[C@@H](O)[C@H](O)[C@H]8O)[C@H]7O[C@@H]7O[C@H](CO)[C@@H](O)[C@H](O[C@@H]8O[C@H](CO)[C@@H](O)[C@H](O)[C@H]8O)[C@H]7O)[C@H](O)[C@H]6O)[C@H](O)C[C@]5(C)[C@H]4CC[C@]3(C)[C@H]1[C@@H]2C`, for which the results for the CC50 in data set [1] and in data set [2] were 22 µg/mL (≈ 17.9 µM) and 4.4 µg/mL (≈ 3.59 µM), respectively.

On to `C[C@@H]1CC[C@@]2(OC1)O[C@H]1C[C@H]3[C@@H]4CC=C5C[C@@H](O[C@@H]6O[C@H](CO)[C@H](O[C@@H]7O[C@H](CO)[C@@H](O)[C@H](O[C@@H]8OC[C@@H](O)[C@H](O)[C@H]8O)[C@H]7O[C@@H]7O[C@H](CO)[C@@H](O)[C@H](O[C@@H]8O[C@H](CO)[C@@H](O)[C@H](O)[C@H]8O)[C@H]7O)[C@H](O)[C@H]6O)[C@H](O)C[C@]5(C)[C@H]4CC[C@]3(C)[C@@]1(O)[C@@H]2C`, for which the CC50 in data set [1] is 34 µg/mL (≈ 27.7 µM); in data set [2] it was 5.5 µg/mL (≈ 4.48 µM).

On to `C[C@@H]1O[C@@H](OC[C@H]2O[C@@H](Oc3c(-c4ccc(O)cc4)oc4cc(O)cc(O)c4c3=O)[C@H](O[C@@H]3OC[C@@H](O)[C@H](O)[C@H]3O)[C@@H](O)[C@@H]2O)[C@H](O)[C@H](O)[C@H]1O` [CAMELLIASIDE B], for which the CC50 in data set [1] and in data set [2] was over 400 µg/mL each time.

For the molecule `C[C@@H]1CC[C@@]2(OC1)O[C@H]1C[C@H]3[C@@H]4CC=C5C[C@@H](O[C@@H]6O[C@H](CO)[C@@H](O[C@@H]7O[C@@H](C)[C@H](O[C@@H]8O[C@@H](C)[C@H](O)[C@@H](O)[C@H]8O)[C@@H](O)[C@H]7O)[C@H](O)[C@H]6O[C@@H]6O[C@@H](C)[C@H](O)[C@@H](O)[C@H]6O)CC[C@]5(C)[C@H]4CC[C@]3(C)[C@H]1[C@@H]2C` [PENNOGENIN RAHAMNOSYL CHACOTRIOSIDE], the CC50 in data set [1] is 2.8 µg/mL (≈ 2.76 µM); in data set [2] it was 2 µg/mL (≈ 1.97 µM).
